Source: ChEMBL document CHEMBL1156469 (2007)
Calls of active or inactive are those of the source. No cut-off for these calls is given here.

Experiments:
MC3T3-E1 [1] = assay: Increase in BMP2 expression in mouse MC3T3-E1 cells expressing pBMP2delta2 mutant at 1 uM after 4 hrs by luciferase method relative to control; format: functional, cell-based
Outline: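 MC3T3-E1 cells transfected with BMP-2 promoter–luciferase constructs (full promoter or deletions), treated with 1 μm or vehicle for 4 h; Dual-Luciferase assay; means ± S.D.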

Osteoblast [2] = assay: Effect on actin beta gene expression in rat primary osteoblast cells assessed as expression ratio of treated to untreated control by microarray analysis; format: functional
[3] = molecular target: Alkaline phosphatase (Rattus norvegicus) (UniProt Q9JKS8); assay: Inhibition of induction of ALP activity in rat primary osteoblast cells at 1 uM after 48 hrs in presence of noggin; format: cell-based
Alkaline phosphatase (Rattus norvegicus), sequence (Q9JKS8 as listed by the source): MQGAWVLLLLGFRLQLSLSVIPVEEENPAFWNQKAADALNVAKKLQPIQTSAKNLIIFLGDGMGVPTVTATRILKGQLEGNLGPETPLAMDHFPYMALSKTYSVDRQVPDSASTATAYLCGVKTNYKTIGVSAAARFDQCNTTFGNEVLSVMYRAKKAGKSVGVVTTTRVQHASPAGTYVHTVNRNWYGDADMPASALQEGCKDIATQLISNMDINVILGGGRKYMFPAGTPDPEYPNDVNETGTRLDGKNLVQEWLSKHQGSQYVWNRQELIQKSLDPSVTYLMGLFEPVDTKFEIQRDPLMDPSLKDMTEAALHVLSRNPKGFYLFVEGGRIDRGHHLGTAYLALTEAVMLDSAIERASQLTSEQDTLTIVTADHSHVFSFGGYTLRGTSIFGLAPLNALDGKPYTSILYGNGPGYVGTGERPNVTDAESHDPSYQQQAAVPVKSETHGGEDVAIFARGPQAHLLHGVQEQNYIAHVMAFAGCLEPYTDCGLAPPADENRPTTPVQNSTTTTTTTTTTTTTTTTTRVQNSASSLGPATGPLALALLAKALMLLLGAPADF

[4] = molecular target: Proto-oncogene tyrosine-protein kinase Src (Mus musculus) (UniProt P05480); assay: Increase in Src kinase phosphorylation in mouse MC3T3-E1 cells at 1 uM; format: cell-based
Proto-oncogene tyrosine-protein kinase Src (Mus musculus), sequence (P05480 2-535 limits assumed): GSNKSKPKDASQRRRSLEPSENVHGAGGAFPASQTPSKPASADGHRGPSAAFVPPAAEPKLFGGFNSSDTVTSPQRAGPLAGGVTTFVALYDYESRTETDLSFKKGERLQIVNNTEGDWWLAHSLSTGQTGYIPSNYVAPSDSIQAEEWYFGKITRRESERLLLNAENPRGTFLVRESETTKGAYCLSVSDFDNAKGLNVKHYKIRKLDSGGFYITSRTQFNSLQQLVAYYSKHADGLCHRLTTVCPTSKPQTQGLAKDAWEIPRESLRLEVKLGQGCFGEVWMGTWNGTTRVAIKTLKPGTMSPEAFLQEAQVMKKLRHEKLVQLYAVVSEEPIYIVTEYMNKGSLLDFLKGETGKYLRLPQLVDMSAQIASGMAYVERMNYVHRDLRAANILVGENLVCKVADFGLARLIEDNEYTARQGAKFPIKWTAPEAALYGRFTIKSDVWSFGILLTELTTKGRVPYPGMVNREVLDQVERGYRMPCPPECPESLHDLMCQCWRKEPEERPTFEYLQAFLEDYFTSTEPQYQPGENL
Outline: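 MC3T3-E1 cells, with or without DN-Src vector (3 μg) or PP2 (10 μm), treated ± 1 μm; Src phosphorylation by Western blot; three independent experiments.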

[5] = molecular target: T1, Estrogen receptor (Mus musculus) (UniProt P19785); assay: Reversal of increase in DNA-binding activity of ERalpha in nuclear extracts of mouse MC3T3-E1 cells by electrophoretic mobility shift assays in presence of ICI-182780; format: cell-based
T1 sequence (whole entry): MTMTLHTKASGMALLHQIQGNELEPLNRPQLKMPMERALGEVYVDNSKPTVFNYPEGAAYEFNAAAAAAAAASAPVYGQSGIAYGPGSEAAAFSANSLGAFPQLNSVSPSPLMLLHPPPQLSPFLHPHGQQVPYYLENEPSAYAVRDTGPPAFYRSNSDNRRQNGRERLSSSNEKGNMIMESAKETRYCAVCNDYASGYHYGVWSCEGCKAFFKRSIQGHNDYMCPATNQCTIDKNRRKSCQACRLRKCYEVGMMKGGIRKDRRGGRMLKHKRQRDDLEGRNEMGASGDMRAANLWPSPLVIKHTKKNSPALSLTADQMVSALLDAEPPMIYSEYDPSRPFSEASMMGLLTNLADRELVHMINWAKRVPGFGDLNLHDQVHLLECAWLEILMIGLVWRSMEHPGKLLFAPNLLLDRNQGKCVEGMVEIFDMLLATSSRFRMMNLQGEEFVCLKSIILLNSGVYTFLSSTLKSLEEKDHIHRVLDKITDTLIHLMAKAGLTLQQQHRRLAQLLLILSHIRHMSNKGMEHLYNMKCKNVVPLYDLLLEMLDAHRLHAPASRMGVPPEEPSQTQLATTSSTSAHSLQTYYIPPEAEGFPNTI
Outline: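 Nuclear extracts of MC3T3-E1 cells. ER-binding probe [α-32P]dCTP end-labeled, 20-min binding at room temperature, 5-fold unlabeled competitor where used. Complexes resolved on 5% nondenaturing PAGE in Tris-borate-EDTA pH 8.3, then autoradiography.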

[6] = molecular target: Forkhead box protein O3 (Homo sapiens) (UniProt O43524); assay: Reversal of induction of FOXO3a activity in human MDA-MB-231 cells transfected with constitutively activated Akt mutant; format: cell-based
Forkhead box protein O3 (Homo sapiens), sequence (O43524 whole entry): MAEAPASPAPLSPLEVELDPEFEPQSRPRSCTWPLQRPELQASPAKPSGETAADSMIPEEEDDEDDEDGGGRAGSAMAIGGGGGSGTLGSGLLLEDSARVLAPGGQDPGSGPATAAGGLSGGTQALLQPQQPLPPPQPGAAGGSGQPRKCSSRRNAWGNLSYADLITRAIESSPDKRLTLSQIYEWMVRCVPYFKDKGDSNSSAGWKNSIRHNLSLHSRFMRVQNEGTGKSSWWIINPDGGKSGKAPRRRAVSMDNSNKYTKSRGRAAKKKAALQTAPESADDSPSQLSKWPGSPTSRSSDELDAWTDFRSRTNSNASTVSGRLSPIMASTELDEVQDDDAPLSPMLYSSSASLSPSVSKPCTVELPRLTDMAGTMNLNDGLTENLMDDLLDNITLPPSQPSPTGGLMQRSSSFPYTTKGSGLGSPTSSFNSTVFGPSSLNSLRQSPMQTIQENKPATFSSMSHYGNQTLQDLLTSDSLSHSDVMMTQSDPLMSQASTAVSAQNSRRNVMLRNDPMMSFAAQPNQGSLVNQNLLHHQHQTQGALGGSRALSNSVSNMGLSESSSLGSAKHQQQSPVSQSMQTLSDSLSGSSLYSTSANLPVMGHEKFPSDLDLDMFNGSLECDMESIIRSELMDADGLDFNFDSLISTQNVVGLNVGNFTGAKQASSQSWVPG

[7] = molecular target: Forkhead box protein O3 (Homo sapiens) (UniProt O43524); assay: Enhancement of FOXO3a activity in human MDA-MB-231 cells transfected with dominant negative Akt mutant; format: cell-based
Outline: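 MDA-MB-231 cells transfected with vector, constitutively active Akt or dominant negative Akt, treated ± compound; analyzed by Western blotting and BMP-2 promoter luciferase activity.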

MDA-MB-231 = assay: Induction of FOXO3a nuclear accumulation in human MDA-MB-231 cells FOXO3a-specific small interfering RNA xenografted in nude mice at 10 mg/kg for 2 days; format: functional, organism-based; parameters: dose 10 mg/kg
Osteoblast [8] = assay: Effect on procollagen 4 alpha 1 gene expression in rat primary osteoblast cells assessed as expression ratio of treated to untreated control by microarray analysis; format: functional
Outline: (§1)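 Resveratrol-treated and vehicle-treated primary osteoblasts were profiled on a mouse osteogenesis-focused cDNA array (GEArray Q series) built to track gene expression during osteogenic differentiation. Each gene's signal in treated cells was expressed as a ratio to untreated control.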

MC3T3-E1 [9] = assay: Induction of ER association with BMP2 promoter in mouse MC3T3-E1 cells at 1 uM by ChiP assay; format: functional, cell-based
Outline: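 MC3T3-E1 cells ± 1 μm, formaldehyde-fixed; ChIP with transcription factor antibodies and protein G magnetic beads; BMP-2 promoter quantified by real-time PCR (45 cycles); ratio of IP to input Ct values.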

MG-63 = assay: Increase in proliferation of human MG63 cells at 0.1 to 10 uM after 24 hr by flow cytometry; format: functional, cell-based
Osteoblast [10] = assay: Increase in proliferation of rat primary osteoblast cells at 0.1 to 10 uM after 24 hr by flow cytometry; format: functional, cell-based
MC3T3-E1 [11] = assay: Increase in osteocalcin mRNA levels in mouse MC3T3-E1 cells at 1 uM after 72 hrs by RT-PCR; format: functional, cell-based
Outline: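 Cells treated with 1 μm for 72 h; osteocalcin and osteopontin mRNA by RT-PCR, 30 cycles (95/52/72 °C, 1 min each), ethidium bromide–stained agarose gels; repeated at least twice from at least two cDNA preparations.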

MC3T3-E1 [12] = assay: Inhibition of etoposide-induced apoptosis in mouse MC3T3-E1 cells after 24 hrs by flow cytometry; format: functional, cell-based
Outline: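 Cells washed in PBS, held 30 min in 0.5% Triton X-100/PBS/0.05% RNase A, then propidium iodide (50 μg/ml) added and kept on ice 15–30 min. Apoptosis is the hypodiploid fraction below the G0/G1 peak, by flow cytometry. Run in triplicate and repeated on three occasions.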

MCF7 = assay: Antitumor activity against human MCF7 cells xenografted in SCID mouse orthotropic model assessed as inhibition of 17beta estradiol-induced tumor weight at 10 mg/kg for 2 days; format: functional; parameters: scale not given: the % may be the effect or the level left
Outline: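 Tumor cells were inoculated orthotopically into the mammary fat pad of 6-week-old female SCID mice. […] Tumor volume was calculated as LW2/2. Tumor formation was scored as mice with tumors per total (20 per group), and tumor weight as mean ± S.D. Groups were compared by one-way ANOVA with LSD post-hoc comparisons.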

Osteoblast [13] = assay: Effect on procollagen 9 alpha 3 gene expression in rat primary osteoblast cells assessed as expression ratio of treated to untreated control by microarray analysis; format: functional; outline: as §1
Osteoblast [14] = assay: Effect on procollagen 9 alpha 1 gene expression in rat primary osteoblast cells assessed as expression ratio of treated to untreated control by microarray analysis; format: functional; outline: as §1
Osteoblast [15] = assay: Effect on procollagen 4 alpha 4 gene expression in rat primary osteoblast cells assessed as expression ratio of treated to untreated control by microarray analysis; format: functional; outline: as §1
Osteoblast [16] = assay: Effect on MAD homolog 1 gene expression in rat primary osteoblast cells assessed as expression ratio of treated to untreated control by microarray analysis; format: functional
Osteoblast [17] = assay: Effect on matrix metalloprotease 13 gene expression in rat primary osteoblast cells assessed as expression ratio of treated to untreated control by microarray analysis; format: functional; outline: as §1
Osteoblast [18] = assay: Effect on secreted acidic cysteine rich glycoprotein gene expression in rat primary osteoblast cells assessed as expression ratio of treated to untreated control by microarray analysis; format: functional; outline: as §1
Osteoblast [19] = assay: Effect on procollagen 3 alpha 1 gene expression in rat primary osteoblast cells assessed as expression ratio of treated to untreated control by microarray analysis; format: functional; outline: as §1
MC3T3-E1 [20] = assay: Inhibition of antiapoptotic activity in mouse MC3T3-E1 cells at 1 uM after 48 hrs in presence of noggin; format: functional, cell-based

Activity [3]: Active
Activity [4]: Active
Activity [5]: Active
Activity [6]: Active
Activity [7]: Active
SMILES: Oc1ccc(/C=C/c2cc(O)cc(O)c2)cc1 [RESVERATROL]
Activity (MC3T3-E1 [1]): inactive
Ratio (Osteoblast [2]): 1
Activity (MDA-MB-231): Active
Ratio (Osteoblast [8]): 8.15
Activity (MC3T3-E1 [9]): Active
Activity (MG-63): Active
Activity (Osteoblast [10]): Active
Activity (MC3T3-E1 [11]): Active
Activity (MC3T3-E1 [12]): Active
Activity (MCF7): 54.6%
Ratio (Osteoblast [13]): 6.67
Ratio (Osteoblast [14]): 3.99
Ratio (Osteoblast [15]): 4.98
Ratio (Osteoblast [16]): 3.24
Ratio (Osteoblast [17]): 0.64
Ratio (Osteoblast [18]): 1.6
Ratio (Osteoblast [19]): 4.41
Activity (MC3T3-E1 [20]): Active
